The list is not random: actives were taken first. Their share in the collection is about 2.5%.
CDK5 inh – inhibitors of human CDK5/p35 kinase; Recombinant CDK5/p35, ADP-Glo luminescence, 60 min; inhibition, % at 10 µM; actives 0.01% (n = 330,000); AID 488839;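 active = highest replicate inhibition of at least 50% and at least 75% of replicates reaching 50%; inconclusive = only one of the two criteria met; inactive = both criteria failed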
Target sequence (Q00535 whole entry, looked up): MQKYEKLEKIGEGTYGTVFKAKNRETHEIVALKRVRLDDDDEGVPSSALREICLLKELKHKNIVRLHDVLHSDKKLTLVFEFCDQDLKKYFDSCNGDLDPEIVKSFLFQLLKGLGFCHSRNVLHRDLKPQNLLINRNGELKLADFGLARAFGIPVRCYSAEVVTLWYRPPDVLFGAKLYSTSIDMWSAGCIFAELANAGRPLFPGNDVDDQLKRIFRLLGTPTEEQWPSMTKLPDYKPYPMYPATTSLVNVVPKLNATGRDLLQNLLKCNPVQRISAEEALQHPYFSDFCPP
Target sequence (Q15078 whole entry, looked up): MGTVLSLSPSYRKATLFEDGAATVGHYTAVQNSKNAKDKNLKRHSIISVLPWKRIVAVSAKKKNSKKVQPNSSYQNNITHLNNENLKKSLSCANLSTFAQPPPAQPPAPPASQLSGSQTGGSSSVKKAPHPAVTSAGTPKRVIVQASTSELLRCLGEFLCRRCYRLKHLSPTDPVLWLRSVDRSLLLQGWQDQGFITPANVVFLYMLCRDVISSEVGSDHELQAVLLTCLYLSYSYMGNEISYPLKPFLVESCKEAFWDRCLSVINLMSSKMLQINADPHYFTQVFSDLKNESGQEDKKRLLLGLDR
NSD2 HMT inh – inhibitors of human histone methyltransferase NSD2 | inhibition, % at 12.5 µM | O96028 | actives 0.54% (n = 310,000) | NSD2 peptide methylation, AlphaScreen, 120 min
DYRK1A inh – Dyrk1A (rat) kinase inhibition; ADP-Glo luminescence, NFATc1 peptide; inhibition, % at 12.5 µM; actives 0.43% (n = 310,000); Q63470
SR-BI DiI inh – blocks mouse SR-BI lipid uptake from DiI-HDL; actives 0.96% (n = 320,000); inhibition, % at 12.5 µM; Q61009; ldlA[mSR-BI] CHO cells, DiI-HDL uptake fluorescence, 3 h;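 active = mean replicate inhibition of at least 70% and a set share of replicates each scoring 70 or more; inconclusive = meets just one of the two criteria; inactive = fails both criteria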
SR-BI uptake up – enhances SR-BI lipid uptake from DiI-HDL | CHO ldlA[mSR-BI] cells, DiI-HDL uptake fluorescence, 3 h; 100 = double the neutral-control signal | activation, % at 12.5 µM | actives 0.096% (n = 320,000) | AID 504775;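 active = mean replicate activation of at least 60% and every replicate at or above 60%; inconclusive = mean or all-replicate condition met, but not both; inactive = mean below 60% and not all replicates reaching 60%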
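Assay system: CHO ldlA[mSR-BI] cells, LDL receptor-null, SR-BI overexpressing; medium: Ham's F12 with 0.5% BSA, HEPES 25 mM, pH 7.4; also added: DiI-HDL 10 µg/mL; timing: 3 h uptake period with compound, 37 °C; signal: DiI fluorescence, bottom read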
dFosB activator – activators of mouse delta FosB homodimer | actives 0.99% (n = 340,000) | AID 493131 | activation, % at 25 µM | purified delta FosB, TAMRA-CDK5 oligo fluorescence polarization; percent of positive-control signal above neutral wells;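 active = mean activation above about 17%, with every replicate also reaching it, limit read from the data, passing the limit was not always enough; inconclusive = only one of the two conditions met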
DiI quencher – quenches DiI-HDL fluorescence, an SR-BI assay artifact. shares compounds with SR-BI DiI inh. cell-free DiI-HDL fluorescence quenching, 30 min. AC50, µM (titrated, usually from 35 µM). actives 20% (n = 470). AID 540326;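 active = quenching, a falling signal, with AC50 below a set limit tied to the top valid dose, actives reach about 32 µM in these data; inconclusive = no clear call, values can overlap the other calls; inactive = rising signal, and the rest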
Each line names hits and unclear results; the compound was inactive in the other large screens (follow-up assays come after a bar, where shown). Cut-off read from the data, not from the text of the source, unless noted: active = inhibition above about 50%; inactive = the rest.

O=C(NCC1CCCO1)c1ccc2c(c1)N(Cc1ccc(F)cc1Cl)C(=O)CS2 (centres undefined)	none (no result: CDK5 inh, DYRK1A inh) | DiI quencher inactive
CC(=O)Nc1ccc(S(=O)(=O)NCCc2ccc3c(c2)OCCO3)cc1	none (no result: CDK5 inh, DYRK1A inh, SR-BI DiI inh, SR-BI uptake up, dFosB activator)
COC(=O)/C=C/c1ccc2c(c1)S(=O)(=O)N(c1cccc(OC)c1)[C@H]2CC(=O)OC	SR-BI DiI inh 87 (no result: NSD2 HMT inh) | DiI quencher inactive
COc1ccc(-c2nnn(CC(=O)N(CC(=O)NC3CCCC3)c3cccc(C)c3)n2)cc1OC	SR-BI DiI inh 83 | DiI quencher inactive
COc1ccc(-c2nnn(CC(=O)N(C3CCCCC3)C(C)C(=O)NC3CCCC3)n2)cc1OC (centres undefined)	SR-BI DiI inh 86 | DiI quencher inactive
CCOc1cc2[nH]c(=S)n(Cc3ccc(C(=O)NCCCOC)cc3)c(=O)c2cc1OCC	none
CN(Cc1cc(Cl)cc(Cl)c1O)Cc1c(O)ccc2ccccc12	SR-BI DiI inh 103 | DiI quencher 1.9µM
O=C(COC(=O)c1cc(=O)[nH]c2ccccc12)Nc1nccs1	dFosB activator inconclusive
COc1ccccc1NC(=O)CN1CCN(CC(=O)Nc2ccc(OCc3ccccc3)cc2)CC1	none | DiI quencher inactive
COc1cccc2sc(N(CCCN(C)C)C(=O)c3ccc(S(=O)(=O)N4CCCc5ccccc54)cc3)nc12	none
CCc1ccc2c(c1)C1(NN=C(c3ccc(C)cc3)S1)C(=O)N2 (centres undefined)	none
Cc1cc(C)n(-c2nnc3c4ccccc4n(C)c3n2)n1	none
CCc1ccc(NC(=O)NCC2CCN(Cc3cccc(Cl)c3)CC2)cc1	none
COCCn1nnnc1C(c1cccs1)N1CCN(c2ccccc2)CC1 (centres undefined)	SR-BI DiI inh 83
CC(=O)c1c(C(C)=O)c(C)n(-c2ccc(C)c(NC(=O)c3ccccc3Cl)c2)c1C	SR-BI DiI inh 79 | DiI quencher inactive
Nn1c(SCC(=O)Nc2ccccc2-c2ccccc2)nnc1-c1cc(-c2ccc(F)cc2)n[nH]1	none (no result: CDK5 inh, DYRK1A inh, SR-BI DiI inh, SR-BI uptake up, dFosB activator)
c1ccc(CCNc2nc(-c3ccncc3)nc3ccccc23)cc1	SR-BI DiI inh inconclusive (no result: DYRK1A inh) | DiI quencher inactive
CCOC(=O)c1c(C)n(-c2ccc(C)cc2)c2c(CC(C)=O)c(Br)c(OC)c(O)c12	SR-BI DiI inh 73 | DiI quencher inactive
Nc1nc(SCc2ccc(Cl)cc2)[nH]c(=O)c1-c1ccccc1	none
Cc1c(C(=O)CN2CCCC(C)(C)C2)c2ccccc2n1C	SR-BI DiI inh 76 | DiI quencher inactive
CCCCC(=O)Nc1cccc(NC(=O)c2ccccc2Br)c1	SR-BI DiI inh 74 | DiI quencher inactive
O=C(Cn1c(=O)oc2cc(S(=O)(=O)N3CCCC3)ccc21)N1CCN(c2ccccc2)CC1	none (no result: NSD2 HMT inh)
CCOc1ccc2ccccc2c1C1NC(=O)N(C)C(C)=C1C(=O)OCCOC (centres undefined)	none
COc1cccc(-c2nnc(SC(C(=O)c3c[nH]c4ccccc34)c3ccccc3)n2C)c1 (centres undefined)	SR-BI DiI inh 75, dFosB activator inconclusive | DiI quencher inactive
CCC(CO)Oc1cc(NC(=O)c2ccc([N+](=O)[O-])cc2)c2ncn(C(C)C)c2c1 (centres undefined)	none (no result: NSD2 HMT inh)
CC(C)CNC(=O)C1(C)CCCN1Cc1ccc(S(C)(=O)=O)cc1 (centres undefined)	none (no result: CDK5 inh, DYRK1A inh, SR-BI DiI inh, SR-BI uptake up, dFosB activator)
CC(C)Oc1cc(F)ccc1-c1cc(C(=O)NCc2cccs2)[nH]n1	none (no result: CDK5 inh, DYRK1A inh, SR-BI DiI inh, SR-BI uptake up, dFosB activator)
CCOC(=O)C1=C(C)N(CCCC(=O)O)C(=O)NC1c1ccc(Cl)cc1 (centres undefined)	none (no result: NSD2 HMT inh, SR-BI DiI inh, SR-BI uptake up)
C[C@@H]1COC(=O)[C@H](NC(=O)OCC2c3ccccc3-c3ccccc32)C/C=C\C[C@@H](CC(=O)N[C@H](CO)Cc2ccccc2)C(=O)N1	SR-BI DiI inh 81 (no result: NSD2 HMT inh) | DiI quencher inactive
CC(C)OC(=O)c1cccc(C(=O)Nc2cccc(NC(=O)c3cccc(C(=O)OC(C)C)n3)n2)n1	SR-BI DiI inh 72 | DiI quencher inactive
CCCN(C(=O)Cn1c(C(F)(F)F)nc2ccccc21)C1CCS(=O)(=O)C1 (centres undefined)	none
COc1ccc(C(=O)NC2CC2)cc1OC1CCN(Cc2ccc(Cl)cc2)CC1	none
COc1ccc(NC(=O)c2c(Nc3ccccc3)sc(C(=O)c3ccc(F)cc3)c2N)cc1	SR-BI DiI inh 122 | DiI quencher 0.18µM
CCc1cc(C(=O)NNC(=O)c2csc(N3CCOCC3)n2)sc1C	none
CCC(C)c1ccccc1N1CC(C(=O)N2CCN(S(=O)(=O)c3cccc([N+](=O)[O-])c3)CC2)CC1=O (centres undefined)	none | DiI quencher inactive
CCc1cc2cc3c(cc2nc1SCC(=O)OC(C)C)OCO3	SR-BI DiI inh 77 | DiI quencher inactive
Cc1ccc(C)c(NC(=O)C2CCCN2S(=O)(=O)c2cccc3cccnc23)c1 (centres undefined)	none (no result: CDK5 inh, DYRK1A inh, SR-BI DiI inh, SR-BI uptake up, dFosB activator)
Cc1cc(C(=O)COC(=O)c2ccc(Cl)c(S(N)(=O)=O)c2)c(C)n1C1CC1	SR-BI DiI inh 75 | DiI quencher inactive
COc1ccccc1NC(=O)CN1CCN(CC(=O)Nc2ccc(C)c(F)c2)CC1	SR-BI DiI inh 104 | DiI quencher inactive
O=C(CN(CCc1ccccc1)S(=O)(=O)c1cccs1)N1CCOCC1	none (no result: CDK5 inh, DYRK1A inh, SR-BI DiI inh, SR-BI uptake up, dFosB activator)
COc1ccc(C(N)c2csc(Nc3ccc(C(F)(F)F)cn3)n2)cc1 (centres undefined)	none (no result: CDK5 inh, DYRK1A inh, SR-BI DiI inh, SR-BI uptake up, dFosB activator)
Nc1c2c(nc3ccc(Br)cc13)N(c1ccccc1)CC2	none
O=C(COc1ccc(Cl)cc1Cl)Nc1cccc(-c2ccc(N3CCOCC3)nn2)c1	none
Cc1ccc(Nc2nc(NCc3ccco3)c3ccccc3n2)cc1	dFosB activator 58
O=C(NC1CC1)c1ccc(CN(c2ccccc2)S(=O)(=O)c2ccccc2)cc1	SR-BI DiI inh inconclusive | DiI quencher inactive
CC(=O)NC(c1ccc(F)c(F)c1)c1nc(-c2ccncc2)cs1 (centres undefined)	none (no result: CDK5 inh, DYRK1A inh, SR-BI DiI inh, SR-BI uptake up, dFosB activator)
COc1cc(/C=C/c2ccc3cccc([N+](=O)[O-])c3n2)ccc1OCC(=O)O	none (no result: SR-BI DiI inh, SR-BI uptake up)
COc1ccccc1N1CCN(S(=O)(=O)CCNC(=O)C2CCCCC2)CC1	none
COc1ccc(N(CC(=O)NC2CCCC2)C(=O)Cn2nnc(-c3ccc(C)cc3)n2)cc1	none | DiI quencher inactive
c1ccc(CCn2cccc2)nc1	none
Cc1ccc2c(N)c(C)ccc2c1	none
C[C@@H]1C=CCCO[C@]12C(=O)N(CC1CC1)c1cccc(Br)c12	none (no result: CDK5 inh, DYRK1A inh, SR-BI DiI inh, SR-BI uptake up, dFosB activator)
Cc1ccc(NC(=O)/C=C/c2ccc(Cl)cc2)nc1	none
O=C(COC(=O)Cc1ccccc1F)Nc1ccc2[nH]c(=O)[nH]c2c1	none
CC(OC(=O)c1cccc(NS(C)(=O)=O)c1)C(=O)Nc1ccc(N2CCOCC2)cc1 (centres undefined)	SR-BI DiI inh 78 | DiI quencher inactive

Assay outcomes (PubChem)
